One assay deals with T1, GAK (Homo sapiens, UniProt O14976).
T1 sequence (O14976 1-1311): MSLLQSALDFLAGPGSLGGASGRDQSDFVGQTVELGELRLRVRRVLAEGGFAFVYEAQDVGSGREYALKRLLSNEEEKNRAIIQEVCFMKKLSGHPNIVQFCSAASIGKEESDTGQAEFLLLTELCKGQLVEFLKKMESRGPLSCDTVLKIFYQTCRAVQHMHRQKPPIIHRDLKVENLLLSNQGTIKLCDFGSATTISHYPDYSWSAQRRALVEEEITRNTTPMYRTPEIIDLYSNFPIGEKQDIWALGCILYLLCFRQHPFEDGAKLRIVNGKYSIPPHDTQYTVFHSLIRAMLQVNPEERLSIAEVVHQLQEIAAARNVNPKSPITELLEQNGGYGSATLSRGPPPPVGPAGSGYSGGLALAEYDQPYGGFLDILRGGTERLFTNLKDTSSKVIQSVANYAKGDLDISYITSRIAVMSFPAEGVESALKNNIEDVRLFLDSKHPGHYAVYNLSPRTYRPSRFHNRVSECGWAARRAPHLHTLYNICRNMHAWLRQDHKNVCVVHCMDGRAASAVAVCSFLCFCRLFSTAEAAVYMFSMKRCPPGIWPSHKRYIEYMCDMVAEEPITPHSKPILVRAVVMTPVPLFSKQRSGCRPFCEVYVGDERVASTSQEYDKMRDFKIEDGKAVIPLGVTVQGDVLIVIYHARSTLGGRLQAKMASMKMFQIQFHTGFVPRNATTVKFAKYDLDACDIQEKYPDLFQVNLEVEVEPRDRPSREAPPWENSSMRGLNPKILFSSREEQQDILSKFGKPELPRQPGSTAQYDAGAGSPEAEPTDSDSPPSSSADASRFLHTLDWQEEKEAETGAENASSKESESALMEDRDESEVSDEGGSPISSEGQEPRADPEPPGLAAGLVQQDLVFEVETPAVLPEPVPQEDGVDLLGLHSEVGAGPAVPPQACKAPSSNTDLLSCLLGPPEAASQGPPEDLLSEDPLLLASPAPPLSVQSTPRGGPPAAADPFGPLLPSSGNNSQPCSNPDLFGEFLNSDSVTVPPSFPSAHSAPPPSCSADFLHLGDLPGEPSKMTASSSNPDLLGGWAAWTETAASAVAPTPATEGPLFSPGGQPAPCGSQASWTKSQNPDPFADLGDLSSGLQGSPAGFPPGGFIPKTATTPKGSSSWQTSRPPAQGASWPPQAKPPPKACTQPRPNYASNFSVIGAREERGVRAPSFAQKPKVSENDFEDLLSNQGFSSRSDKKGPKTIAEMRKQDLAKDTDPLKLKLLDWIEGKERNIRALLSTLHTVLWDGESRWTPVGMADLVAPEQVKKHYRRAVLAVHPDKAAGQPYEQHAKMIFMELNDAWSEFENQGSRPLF
As to the kind of experiment: MIB washout assay. It is filed as binding. The following applies: H23 cells, 1 μM 4h, MIB pulldown ratio SM1-71/SM1-71-R.

Assay [1] has as its target T2, AURKA (Homo sapiens, UniProt O14965).
T2 sequence (O14965 1-403): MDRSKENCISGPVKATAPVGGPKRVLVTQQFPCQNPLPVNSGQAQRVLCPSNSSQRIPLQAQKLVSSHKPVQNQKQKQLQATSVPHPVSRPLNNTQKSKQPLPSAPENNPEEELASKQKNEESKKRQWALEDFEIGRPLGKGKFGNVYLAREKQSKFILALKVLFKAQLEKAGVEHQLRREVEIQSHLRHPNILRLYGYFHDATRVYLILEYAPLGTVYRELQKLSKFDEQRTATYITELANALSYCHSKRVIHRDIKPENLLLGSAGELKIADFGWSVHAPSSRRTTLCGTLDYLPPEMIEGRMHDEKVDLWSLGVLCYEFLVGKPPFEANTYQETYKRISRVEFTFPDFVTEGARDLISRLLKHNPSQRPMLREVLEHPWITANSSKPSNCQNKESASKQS
The assay is described as follows: MIB washout assay. The format is binding.

A further assay has as its target SRC (Homo sapiens, UniProt P12931). The assay is described as follows: mass shift assay. It is filed as binding. To be noted: incubated 4 and 24h. In outline: (§1)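 Kinase protein at 0.12 mM in 10 mM HEPES pH 7.5, 500 mM NaCl, incubated with 0.2 mM test compound at 4°C for 4 h and 24 h. Samples were diluted in 0.1% formic acid and desalted on a C3 pre-column. ESI-TOF was run in positive mode at 120 V, and intact mass was obtained by deconvolution to detect the adduct.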

In assay [2] the target is T2, AURKA. The assay is described as follows: MIB dose-dependent kinase inhibition assay. It is filed as binding. The following applies: read-out: IC50 in the MIB assay, H23 cell lysate, overnight 4°C.
The test system of the next assay is EIF2AK3. The assay is described as follows: MIB washout assay. The format is binding, Human. The following applies: H23 cells, 1 μM 4h, MIB pulldown ratio SM1-71/SM1-71-R.
Another assay concerns LYN. The assay is described as follows: MIB washout assay. The following applies: H23 cells, 1 μM 4h, MIB pulldown ratio SM1-71/SM1-71-R. The format is binding, Human.
Another assay deals with TNIK. The assay is described as follows: MIB washout assay. The format is binding, Human. To be noted: H23 cells, 1 μM 4h, MIB pulldown ratio SM1-71/SM1-71-R.
For another assay, the system named is CDK17. The assay is described as follows: MIB washout assay. It is filed as binding, Human. To be noted: H23 cells, 1 μM 4h, MIB pulldown ratio SM1-71/SM1-71-R.
The next assay deals with PTK2. As to the kind of experiment: MIB washout assay. The format is binding, Human.
A further assay concerns the target MAP2K2 (Homo sapiens, UniProt P36507). As to the kind of experiment: mass shift assay. It is filed as binding. The following applies: incubated 4 and 24h. In outline:
as §1

A further assay deals with PIK3C3. The assay is described as follows: MIB washout assay. The format is binding, Human. The following applies: H23 cells, 1 μM 4h, MIB pulldown ratio SM1-71/SM1-71-R.
Where [3] appears, read: H23 cells, 1 μM 4h, 0h post-washout, MIB pulldown ratio SM1-71/SM1-71-R.
Setting [4] is: H23 cells, 1 μM 4h, 6h post-washout, MIB pulldown ratio SM1-71/SM1-71-R.

A word on the IC50: it is the concentration that gives 50% inhibition.

SRC, sequence (P12931 whole entry, species assumed): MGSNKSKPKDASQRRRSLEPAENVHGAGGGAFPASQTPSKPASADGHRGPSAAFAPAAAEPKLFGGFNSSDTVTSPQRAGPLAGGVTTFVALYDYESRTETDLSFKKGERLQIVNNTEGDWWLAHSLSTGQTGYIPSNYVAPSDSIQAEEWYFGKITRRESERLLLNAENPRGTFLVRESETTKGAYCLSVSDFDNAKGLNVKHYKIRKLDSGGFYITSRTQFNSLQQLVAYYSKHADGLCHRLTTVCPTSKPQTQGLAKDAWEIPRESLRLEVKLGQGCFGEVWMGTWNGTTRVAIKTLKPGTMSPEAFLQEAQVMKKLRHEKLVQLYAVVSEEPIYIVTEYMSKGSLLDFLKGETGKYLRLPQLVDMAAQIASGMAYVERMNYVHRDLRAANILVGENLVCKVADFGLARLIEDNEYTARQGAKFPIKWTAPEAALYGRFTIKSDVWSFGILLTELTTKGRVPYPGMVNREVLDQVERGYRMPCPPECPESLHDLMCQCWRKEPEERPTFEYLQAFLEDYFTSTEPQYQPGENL
MAP2K2, sequence (P36507 whole entry, species assumed): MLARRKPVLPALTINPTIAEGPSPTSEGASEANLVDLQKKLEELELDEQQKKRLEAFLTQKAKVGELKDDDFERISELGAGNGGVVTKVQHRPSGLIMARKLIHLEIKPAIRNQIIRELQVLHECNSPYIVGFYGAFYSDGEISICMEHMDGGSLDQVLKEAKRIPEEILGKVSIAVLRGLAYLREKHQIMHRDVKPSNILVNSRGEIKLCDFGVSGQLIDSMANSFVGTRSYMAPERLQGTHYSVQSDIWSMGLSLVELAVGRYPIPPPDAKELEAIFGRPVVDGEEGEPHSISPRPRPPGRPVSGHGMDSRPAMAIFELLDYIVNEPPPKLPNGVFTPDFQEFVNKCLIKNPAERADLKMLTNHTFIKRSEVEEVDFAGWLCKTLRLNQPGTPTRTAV

As to `C=CC(=O)Nc1ccccc1Nc1nc(Nc2ccc(N3CCN(C)CC3)cc2)ncc1Cl` [SM1-71], the BI-0h was 0.07 at GAK (0h post-washout); 1.16 at AURKA [1] (setting [3]); 0.8 in the assay with EIF2AK3 (0h post-washout); 1.1 with LYN (0h post-washout); 0.67 in the assay with TNIK (0h post-washout); 0.46 with CDK17 (0h post-washout). Besides, the BI-0h came to 1.3 with PTK2 (setting [3]) and 0.28 in the assay with PIK3C3 (0h post-washout). In addition, the BI-6h at GAK (6h post-washout) was determined as 0.04; at AURKA [1] (setting [4]) it was 2.38; in the assay on EIF2AK3 (6h post-washout) it was 0.66; in the assay with LYN (6h post-washout), 0.79; in the assay with TNIK (6h post-washout), 0.74; in the assay with CDK17 (6h post-washout), 0.76. The results for the BI-6h with PTK2 (setting [4]) and in the assay on PIK3C3 (6h post-washout) were 1.12 and 0.44, respectively. Moreover, the Binding entry at AURKA [1] (class from BI 0h and 6h) is recorded as “Strongly Reversible (BI0h,6h greater than 1 suggesting a strong preference for reversible mode of inhibition)”; in the assay with PTK2 (class from BI 0h and 6h), “Strongly Reversible (BI0h,6h greater than 1 suggesting a strong preference for reversible mode of inhibition)”. Moreover, the “covalent adduct formation (mass shift)” value on SRC and at MAP2K2 was “formed covalent adducts” throughout. For the same compound, at AURKA [2], the IC50 is under 10 nM.

For the origin of these results see paper PMC6634314 (Cell chemical biology, 2019).
